Laboratory results reported in ChEMBL document CHEMBL1649231, “In vitro activities of panduratin A against clinical Staphylococcus strains” (2009).
In brackets after ≈: the same amount, converted by molar mass.

How the values were obtained:
Format in all cases: functional
[1] = system: Staphylococcus haemolyticus; experiment: Antimicrobial activity against methicillin-susceptible coagulase-negative Staphylococcus haemolyticus after 24 hrs by broth microdilution method
Procedure, shortened: (§1)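 Clinical isolates came from blood, body fluids, genital secretions, pus or sputum, identified conventionally or by Vitek. MICs were run by CLSI M7-A6 broth microdilution in Mueller-Hinton broth with 5 × 10^5 CFU/ml inoculum. Agents were twofold serially diluted, starting from 10% DMSO. Drug-free and uninoculated controls were included. Plates were incubated aerobically at 37°C for 24 h; MIC is the lowest concentration giving no visible growth.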

[2] = system: Staphylococcus epidermidis; experiment: Antimicrobial activity against methicillin-resistant coagulase-negative Staphylococcus epidermidis after 24 hrs by broth microdilution method; procedure, shortened: as §1
Prevotella intermedia [3] = experiment: Bactericidal activity against Prevotella intermedia
Porphyromonas gingivalis [4] = experiment: Bactericidal activity against Porphyromonas gingivalis
Staphylococcus aureus [5] = experiment: Bactericidal activity against methicillin-susceptible Staphylococcus aureus after 24 hrs by plate counting method
Procedure, shortened: (§2)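 Clinical staphylococcal isolates from patient body fluids, blood, genital secretions, pus or sputum; species by conventional methods or Vitek. Twofold dilutions in Mueller-Hinton broth, inoculum 5 × 10^5 CFU/ml, 37°C aerobic 24 h (CLSI M7-A6 microdilution). About 100 μl from each well without visible growth spread on MHA; 37°C 24 h. MBC = lowest concentration giving no growth on agar.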

Mammaliicoccus sciuri [6] = experiment: Antimicrobial activity against methicillin-susceptible coagulase-negative Staphylococcus sciuri after 24 hrs by broth microdilution method; procedure, shortened: as §1
Cutibacterium acnes [7] = experiment: Antimicrobial activity against Propionibacterium acnes
Staphylococcus hominis [8] = experiment: Bactericidal activity against methicillin-susceptible coagulase-negative Staphylococcus hominis after 24 hrs by plate counting method; procedure, shortened: as §2
Staphylococcus simulans [9] = experiment: Bactericidal activity against methicillin-resistant coagulase-negative Staphylococcus simulans after 24 hrs by plate counting method; procedure, shortened: as §2
[10] = system: Staphylococcus haemolyticus; experiment: Bactericidal activity against methicillin-resistant coagulase-negative Staphylococcus haemolyticus after 24 hrs by plate counting method
[11] = system: Staphylococcus epidermidis; experiment: Bactericidal activity against methicillin-resistant coagulase-negative Staphylococcus epidermidis after 24 hrs by plate counting method
Staphylococcus aureus [12] = experiment: Bactericidal activity against methicillin-resistant Staphylococcus aureus after 24 hrs by plate counting method; settings: Staphylococcus aureus, 24 h
Hoylesella loescheii [13] = experiment: Bactericidal activity against Prevotella loescheii
Mammaliicoccus sciuri [14] = experiment: Bactericidal activity against methicillin-susceptible coagulase-negative Staphylococcus sciuri after 24 hrs by plate counting method; procedure, shortened: as §2
Streptococcus mutans [15] = experiment: Bactericidal activity against Streptococcus mutans
Streptococcus mutans [16] = experiment: Antimicrobial activity against Streptococcus mutans
Mammaliicoccus sciuri [17] = experiment: Bactericidal activity against methicillin-resistant coagulase-negative Staphylococcus sciuri after 24 hrs by plate counting method; procedure, shortened: as §2
[18] = system: Staphylococcus haemolyticus; experiment: Bactericidal activity against methicillin-susceptible coagulase-negative Staphylococcus haemolyticus after 24 hrs by plate counting method; procedure, shortened: as §2
[19] = system: Staphylococcus epidermidis; experiment: Bactericidal activity against methicillin-susceptible coagulase-negative Staphylococcus epidermidis after 24 hrs by plate counting method; procedure, shortened: as §2
Staphylococcus simulans [20] = experiment: Antimicrobial activity against methicillin-resistant coagulase-negative Staphylococcus simulans after 24 hrs by broth microdilution method; procedure, shortened: as §1
[21] = system: Staphylococcus epidermidis; experiment: Antimicrobial activity against methicillin-susceptible coagulase-negative Staphylococcus epidermidis after 24 hrs by broth microdilution method; procedure, shortened: as §1
Mammaliicoccus sciuri [22] = experiment: Antimicrobial activity against methicillin-resistant coagulase-negative Staphylococcus sciuri after 24 hrs by broth microdilution method; procedure, shortened: as §1
[23] = system: Staphylococcus haemolyticus; experiment: Antimicrobial activity against methicillin-resistant coagulase-negative Staphylococcus haemolyticus after 24 hrs by broth microdilution method; procedure, shortened: as §1
Staphylococcus hominis [24] = experiment: Bactericidal activity against methicillin-resistant coagulase-negative Staphylococcus hominis after 24 hrs by plate counting method
Staphylococcus hominis [25] = experiment: Antimicrobial activity against methicillin-resistant coagulase-negative Staphylococcus hominis after 24 hrs by broth microdilution method; procedure, shortened: as §1
Staphylococcus simulans [26] = experiment: Bactericidal activity against methicillin-susceptible coagulase-negative Staphylococcus simulans after 24 hrs by plate counting method; procedure, shortened: as §2
Porphyromonas gingivalis [27] = experiment: Antimicrobial activity against Porphyromonas gingivalis
Prevotella intermedia [28] = experiment: Antimicrobial activity against Prevotella intermedia
Staphylococcus hominis [29] = experiment: Antimicrobial activity against methicillin-susceptible coagulase-negative Staphylococcus hominis after 24 hrs by broth microdilution method; procedure, shortened: as §1
Staphylococcus aureus [30] = experiment: Antimicrobial activity against methicillin-resistant Staphylococcus aureus after 24 hrs by broth microdilution method; procedure, shortened: as §1
Staphylococcus aureus [31] = experiment: Antimicrobial activity against methicillin-susceptible Staphylococcus aureus after 24 hrs by broth microdilution method; procedure, shortened: as §1
Cutibacterium acnes [32] = experiment: Bactericidal activity against Propionibacterium acnes
Hoylesella loescheii [33] = experiment: Antimicrobial activity against Prevotella loescheii
Staphylococcus simulans [34] = experiment: Antimicrobial activity against methicillin-susceptible coagulase-negative Staphylococcus simulans after 24 hrs by broth microdilution method; procedure, shortened: as §1
[35] = Staphylococcus haemolyticus, 24 h
[36] = Staphylococcus epidermidis, 24 h

Q: How did the MIC50 [1] turn out when `COc1cc(O)c(C(=O)[C@@H]2[C@H](CC=C(C)C)C(C)=CC[C@H]2c2ccccc2)c(O)c1` [PANDURATIN A] was run?
A: Its MIC50 is 0.5 µg/mL (≈ 1.23 µM).

Q: And the MIC90 [1]?
A: The MIC90 was 1 µg/mL (≈ 2.46 µM).

Q: What about the MIC50 [2] of the same compound?
A: The MIC50 was 0.25 µg/mL (≈ 0.615 µM).

Q: What about the MIC90 [2] of the same compound?
A: The MIC90 was 1 µg/mL (≈ 2.46 µM).

Q: And the MBC (Prevotella intermedia [3])?
A: Its MBC is 4 µg/mL (≈ 9.84 µM).

Q: What about the MBC (Porphyromonas gingivalis [4]) of the same compound?
A: The MBC was 8 µg/mL (≈ 19.7 µM).

Q: And the MBC50 (Staphylococcus aureus [5])?
A: The MBC50 was 2 µg/mL (≈ 4.92 µM).

Q: And the MBC90 (Staphylococcus aureus [5])?
A: Its MBC90 is 4 µg/mL (≈ 9.84 µM).

Q: And the MBC (Staphylococcus aureus [5]; Staphylococcus aureus, 24 h)?
A: Its MBC is 1 µg/mL (≈ 2.46 µM).

Q: What about the MIC50 (Mammaliicoccus sciuri [6]) of the same compound?
A: The MIC50 was 0.5 µg/mL (≈ 1.23 µM).

Q: And the MIC90 (Mammaliicoccus sciuri [6])?
A: Its MIC90 is 1 µg/mL (≈ 2.46 µM).

Q: What about the MIC (Cutibacterium acnes [7]) of the same compound?
A: Its MIC is 2 µg/mL (≈ 4.92 µM).

Q: What about the MBC50 (Staphylococcus hominis [8]) of the same compound?
A: The MBC50 was 1 µg/mL (≈ 2.46 µM).

Q: What about the MBC90 (Staphylococcus hominis [8]) of the same compound?
A: Its MBC90 is 4 µg/mL (≈ 9.84 µM).

Q: What about the MBC (Staphylococcus hominis [8]; Staphylococcus hominis, 24 h) of the same compound?
A: The MBC was 0.125 µg/mL (≈ 0.307 µM).

Q: What about the MBC50 (Staphylococcus simulans [9]) of the same compound?
A: The MBC50 was 2 µg/mL (≈ 4.92 µM).

Q: And the MBC (Staphylococcus simulans [9]; Staphylococcus simulans, 24 h)?
A: Its MBC is 1 µg/mL (≈ 2.46 µM).

Q: And the MBC50 [10]?
A: The MBC50 was 2 µg/mL (≈ 4.92 µM).

Q: What about the MBC [10, 35] of the same compound?
A: The MBC was 1 µg/mL (≈ 2.46 µM).

Q: And the MBC50 [11]?
A: Its MBC50 is 2 µg/mL (≈ 4.92 µM).

Q: And the MBC [11, 36]?
A: The MBC was 1 µg/mL (≈ 2.46 µM).

Q: What about the MBC (Staphylococcus aureus [12]) of the same compound?
A: The MBC was 2 µg/mL (≈ 4.92 µM).

Q: And the MBC (Hoylesella loescheii [13])?
A: The MBC was 8 µg/mL (≈ 19.7 µM).

Q: What about the MBC50 (Mammaliicoccus sciuri [14]) of the same compound?
A: Its MBC50 is 1 µg/mL (≈ 2.46 µM).

Q: And the MBC90 (Mammaliicoccus sciuri [14])?
A: Its MBC90 is 4 µg/mL (≈ 9.84 µM).

Q: What about the MBC (Mammaliicoccus sciuri [14]; Mammaliicoccus sciuri, 24 h) of the same compound?
A: Its MBC is 0.125 µg/mL (≈ 0.307 µM).

Q: And the MBC (Streptococcus mutans [15])?
A: The MBC was 8 µg/mL (≈ 19.7 µM).

Q: And the MIC (Streptococcus mutans [16])?
A: Its MIC is 4 µg/mL (≈ 9.84 µM).

Q: And the MBC50 (Mammaliicoccus sciuri [17])?
A: Its MBC50 is 2 µg/mL (≈ 4.92 µM).

Q: And the MBC (Mammaliicoccus sciuri [17]; Mammaliicoccus sciuri, 24 h)?
A: Its MBC is 1 µg/mL (≈ 2.46 µM).

Q: And the MBC50 [18]?
A: Its MBC50 is 1 µg/mL (≈ 2.46 µM).

Q: And the MBC90 [18]?
A: The MBC90 was 4 µg/mL (≈ 9.84 µM).

Q: And the MBC [18, 35]?
A: The MBC was 0.125 µg/mL (≈ 0.307 µM).

Q: What about the MBC50 [19] of the same compound?
A: The MBC50 was 1 µg/mL (≈ 2.46 µM).

Q: And the MBC90 [19]?
A: Its MBC90 is 4 µg/mL (≈ 9.84 µM).

Q: And the MBC [19, 36]?
A: Its MBC is 0.125 µg/mL (≈ 0.307 µM).

Q: And the MIC50 (Staphylococcus simulans [20])?
A: The MIC50 was 0.25 µg/mL (≈ 0.615 µM).

Q: And the MIC90 (Staphylococcus simulans [20])?
A: The MIC90 was 1 µg/mL (≈ 2.46 µM).

Q: And the MIC50 [21]?
A: Its MIC50 is 0.5 µg/mL (≈ 1.23 µM).

Q: And the MIC90 [21]?
A: The MIC90 was 1 µg/mL (≈ 2.46 µM).

Q: And the MIC50 (Mammaliicoccus sciuri [22])?
A: The MIC50 was 0.25 µg/mL (≈ 0.615 µM).

Q: And the MIC90 (Mammaliicoccus sciuri [22])?
A: Its MIC90 is 1 µg/mL (≈ 2.46 µM).

Q: And the MIC50 [23]?
A: The MIC50 was 0.25 µg/mL (≈ 0.615 µM).

Q: What about the MIC90 [23] of the same compound?
A: The MIC90 was 1 µg/mL (≈ 2.46 µM).

Q: What about the MBC50 (Staphylococcus hominis [24]) of the same compound?
A: Its MBC50 is 2 µg/mL (≈ 4.92 µM).

Q: And the MBC (Staphylococcus hominis [24]; Staphylococcus hominis, 24 h)?
A: Its MBC is 1 µg/mL (≈ 2.46 µM).

Q: What about the MIC50 (Staphylococcus hominis [25]) of the same compound?
A: The MIC50 was 0.25 µg/mL (≈ 0.615 µM).

Q: And the MIC90 (Staphylococcus hominis [25])?
A: Its MIC90 is 1 µg/mL (≈ 2.46 µM).

Q: And the MBC50 (Staphylococcus simulans [26])?
A: The MBC50 was 1 µg/mL (≈ 2.46 µM).

Q: What about the MBC90 (Staphylococcus simulans [26]) of the same compound?
A: Its MBC90 is 4 µg/mL (≈ 9.84 µM).

Q: And the MBC (Staphylococcus simulans [26]; Staphylococcus simulans, 24 h)?
A: Its MBC is 0.125 µg/mL (≈ 0.307 µM).

Q: And the MIC (Porphyromonas gingivalis [27])?
A: Its MIC is 4 µg/mL (≈ 9.84 µM).

Q: What about the MIC (Prevotella intermedia [28]) of the same compound?
A: Its MIC is 2 µg/mL (≈ 4.92 µM).

Q: And the MIC50 (Staphylococcus hominis [29])?
A: Its MIC50 is 0.5 µg/mL (≈ 1.23 µM).

Q: What about the MIC90 (Staphylococcus hominis [29]) of the same compound?
A: Its MIC90 is 1 µg/mL (≈ 2.46 µM).

Q: And the MIC (Staphylococcus aureus [30])?
A: Its MIC is 0.5 µg/mL (≈ 1.23 µM).

Q: And the MIC50 (Staphylococcus aureus [30])?
A: The MIC50 was 0.5 µg/mL (≈ 1.23 µM).

Q: And the MIC90 (Staphylococcus aureus [30])?
A: The MIC90 was 1 µg/mL (≈ 2.46 µM).

Q: And the MIC (Staphylococcus aureus [31])?
A: Its MIC is 0.5 µg/mL (≈ 1.23 µM).

Q: And the MIC50 (Staphylococcus aureus [31])?
A: Its MIC50 is 0.5 µg/mL (≈ 1.23 µM).

Q: And the MIC90 (Staphylococcus aureus [31])?
A: Its MIC90 is 1 µg/mL (≈ 2.46 µM).

Q: What about the MBC (Cutibacterium acnes [32]) of the same compound?
A: Its MBC is 4 µg/mL (≈ 9.84 µM).

Q: What about the MIC (Hoylesella loescheii [33]) of the same compound?
A: The MIC was 4 µg/mL (≈ 9.84 µM).

Q: And the MIC50 (Staphylococcus simulans [34])?
A: Its MIC50 is 0.5 µg/mL (≈ 1.23 µM).

Q: What about the MIC90 (Staphylococcus simulans [34]) of the same compound?
A: Its MIC90 is 1 µg/mL (≈ 2.46 µM).
